# Laboratory results taken from ChEMBL document CHEMBL1126019, “Synthesis, stability, and biological evaluation of water-soluble prodrugs of a new echinocandin lipopeptide. Discovery of a potential clinical agent for the treatment of systemic candidiasis and Pneumocystis carinii pneumonia (PCP)” (J Med Chem, 1992).
# Numbered stars: 1 amine (or outer) side, 2 acyl side, 3 side chain; on linkers, the order of the positions; unused ones are H or OH. Bridge positions count the residues as written; N and C are the ends. Square brackets hold non-standard residues; d marks the D form. Peptide text beside a SMILES is read from it. * marks the point of attachment. Orn(4R-OH,5R-OH) = O=C([C@H](C[C@@H](O)[C@@H](O)N[*:3])N[*:1])[*:2]; hTyr(3S-OH,4S-OH) = N[C@H](C(=O)O)[C@H](O)[C@@H](O)c1ccc(O)cc1; Pro(3S-OH,4S-Me) = C[C@H]1CN[C@H](C(=O)O)[C@H]1O; Benzoyl(4-octyloxy) = CCCCCCCCOc1ccc(C(=O)*)cc1; Hyp = O=C(O)[C@@H]1C[C@@H](O)CN1
# Columns and labels:
# Mus musculus = species on record: Mus musculus; assay: Minimum effect dose required to reduce the number of colony forming units in per gram kidney of mice after being challenged, by tail vein injection, with 5 X l0e4 cells of Candida albicans (MY 1055); format: functional
# Method in brief: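 DBA/2 mice (5 per dose level) were infected intravenously and dosed ip with vehicle sham or 1.5, 3.0 or 6.0 mg/kg twice daily for 4 days. On day 7 post-infection, kidneys were cultured on SDA (35 °C, 24 h) and CFU/g counted. MED99 is the dose giving ≥99% CFU/g reduction versus vehicle sham.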
# Rattus norvegicus = species on record: Rattus norvegicus; assay: Minimum effect dose required to reduce the number of alveolor cyst load in rat Pneumocystis carinii pneumonia assay; format: functional
# Method in brief: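 Immunosuppressed Sprague-Dawley rats with confirmed infection (5 per dose level) were dosed subcutaneously, 0.15 and 0.60 mg/kg twice daily for 4 days. On day 5, lungs were homogenized and cysts counted microscopically in a known amount of homogenate. MED90 is the dose giving ≥90% cyst reduction versus vehicle sham controls.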
# Fungi [1] = assay: (§1) Minimum fungicidal concentration against Candida albicans MY 1028; format: functional, organism-based
# Method in brief: (§2)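 Clinical isolates in yeast nitrogen base with 1% dextrose, inoculated with about 5×10^3 CFU per well. Drug was tested by 2-fold serial dilution from 128 to 0.06 µg/mL, with growth for 24 h at 35 °C. 1.5-µL aliquots were then spotted onto Sabouraud dextrose agar and incubated at 35 °C for 24 h. MFC was the lowest concentration giving fewer than five colonies per spot. Duplicate determinations.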
# Fungi [2] = assay: (§3) Minimum fungicidal concentration against Candida tropicalis MY 1012; format: functional, organism-based; method in brief: as §2
# Fungi [3] = assay: Minimum fungicidal concentration against Candida pseudotropicalis MY 1100; format: functional, organism-based
# Method in brief: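 Clinical isolates were inoculated at about 5×10^3 CFU into yeast nitrogen base with 1% dextrose, with drug in 2-fold dilutions from 128 to 0.06 µg/mL, and grown 24 h at 35 °C. Then 1.5 µL aliquots were spotted on Sabouraud dextrose agar and held 24 h at 35 °C. MFC is the lowest concentration giving fewer than five colonies per spot, from duplicate determinations.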
# Homo sapiens = species on record: Homo sapiens; assay: Hemolytic potential was determined as the minimum lytic concentration against human red blood cells; format: functional, cell-based
# Method in brief: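 Compounds were serially diluted in water containing 10% DMSO and added to whole human blood, then incubated 2 h at 37 °C. Red cell lysis was scored visually, and the lowest lytic concentration was recorded.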
# [4] = Inhibitory activity against glucan synthesis; format: functional
# Fungi [5] = assay: (§4) Minimum fungicidal concentration against Candida albicans MY 1055; format: functional, organism-based; method in brief: as §2
# Fungi [6] = assay: (§5) Minimum fungicidal concentration against Candida parapsilosis MY 1010; format: functional, organism-based; method in brief: as §2
# Candida albicans [7] = assay: as §1; format: functional, organism-based; method in brief: as §2
# Candida parapsilosis = assay: as §5; format: functional, organism-based; method in brief: as §2
# Candida tropicalis = assay: as §3; format: functional, organism-based; method in brief: as §2
# Candida albicans [8] = assay: as §4; format: functional, organism-based; method in brief: as §2
SMILES,MED99 (Mus musculus),MED90 (Rattus norvegicus),Concentration (Fungi [1]),Concentration (Fungi [2]),Concentration (Fungi [3]),Concentration (Homo sapiens),IC50 [4],Concentration (Fungi [5]),Concentration (Fungi [6]),Concentration (Candida albicans [7]),Concentration (Candida parapsilosis),Concentration (Candida tropicalis),Concentration (Candida albicans [8])
CCC(C)CC(C)CCCCCCCCC(=O)N[C@H]1C[C@@H](O)[C@@H](O)NC(=O)[C@@H]2[C@@H](O)CCN2C(=O)[C@H]([C@@H](O)CC(N)=O)NC(=O)[C@H]([C@H](O)[C@@H](O)c2ccc(OC(=O)NCC(=O)O)cc2)NC(=O)[C@@H]2C[C@@H](O)CN2C(=O)[C@H]([C@@H](C)O)NC1=O (some centres not stated),> 6 mg/kg,> 0.3 mg/kg,,,,,,,,,,,
CCC(C)CC(C)CCCCCCCCC(=O)N[C@H]1C[C@@H](O)[C@@H](O)NC(=O)[C@@H]2[C@@H](O)CCN2C(=O)[C@H]([C@@H](O)CC(N)=O)NC(=O)[C@H]([C@H](O)[C@@H](O)c2ccc(OC(=O)N(C)CC(=O)O)cc2)NC(=O)[C@@H]2C[C@@H](O)CN2C(=O)[C@H]([C@H](C)O)NC1=O (some centres not stated),,,2 µg/mL,1 µg/mL,8 µg/mL,25 µg/mL,> 1000 nM,2 µg/mL,,,,,
CCC(C)CC(C)CCCCCCCCC(=O)N[C@H]1C[C@@H](O)[C@@H](O)NC(=O)[C@@H]2[C@@H](O)CCN2C(=O)[C@H]([C@@H](O)CC(N)=O)NC(=O)[C@H]([C@H](O)[C@@H](O)c2ccc(OC(=O)CCCC(=O)O)cc2)NC(=O)[C@@H]2C[C@@H](O)CN2C(=O)[C@H]([C@H](C)O)NC1=O (some centres not stated),,,0.5 µg/mL,0.5 µg/mL,2 µg/mL,> 400 µg/mL,1000 nM,0.5 µg/mL,,,,,
CCC(C)CC(C)CCCCCCCCC(=O)N[C@H]1C[C@@H](O)[C@@H](O)NC(=O)[C@@H]2[C@@H](O)CCN2C(=O)[C@H]([C@@H](O)CC(N)=O)NC(=O)[C@H]([C@H](O)[C@@H](O)c2ccc(OC(=O)NCCC(=O)O)cc2)NC(=O)[C@@H]2C[C@@H](O)CN2C(=O)[C@H]([C@H](C)O)NC1=O (some centres not stated),,,128 µg/mL,128 µg/mL,,> 400 µg/mL,> 10000 nM,128 µg/mL,> 128 µg/mL,,,,
CCC(C)CC(C)CCCCCCCCC(=O)N[C@H]1C[C@@H](O)[C@@H](O)NC(=O)[C@@H]2[C@@H](O)CCN2C(=O)[C@H]([C@@H](O)CC(N)=O)NC(=O)[C@H]([C@H](O)[C@@H](O)c2ccc(O)cc2)NC(=O)[C@@H]2C[C@@H](O)CN2C(=O)[C@H]([C@@H](C)O)NC1=O (some centres not stated),3 mg/kg,0.15 mg/kg,,,,,,,,,,,
CCC(C)CC(C)CCCCCCCCC(=O)N[C@H]1C[C@@H](O)[C@@H](O)NC(=O)[C@@H]2[C@@H](O)CCN2C(=O)[C@H]([C@@H](O)CC(N)=O)NC(=O)[C@H]([C@H](O)[C@@H](O)c2ccc(OC(=O)CN)cc2)NC(=O)[C@@H]2C[C@@H](O)CN2C(=O)[C@H]([C@@H](C)O)NC1=O.Cl (some centres not stated),3 mg/kg,0.6 mg/kg,,,,,,,,,,,
CCC(C)CC(C)CCCCCCCCC(=O)N[C@H]1C[C@@H](O)[C@@H](O)NC(=O)[C@@H]2[C@@H](O)CCN2C(=O)[C@H]([C@@H](O)CC(N)=O)NC(=O)[C@H]([C@H](O)[C@@H](O)c2ccc(OC(=O)CCN)cc2)NC(=O)[C@@H]2C[C@@H](O)CN2C(=O)[C@H]([C@H](C)O)NC1=O (some centres not stated),,,1 µg/mL,0.5 µg/mL,,100 µg/mL,200 nM,1 µg/mL,16 µg/mL,,,,
"CCCCCCCCOc1ccc(C(=O)N[C@H]2C[C@@H](O)[C@@H](O)NC(=O)[C@@H]3[C@@H](O)[C@@H](C)CN3C(=O)[C@H]([C@@H](C)O)NC(=O)[C@H]([C@H](O)[C@@H](O)c3ccc(O)cc3)NC(=O)[C@@H]3C[C@@H](O)CN3C(=O)[C@H]([C@@H](C)O)NC2=O)cc1 [CILOFUNGIN] ({Benzoyl(4-octyloxy)}-[Orn(4R-OH,5R-OH)]T[Hyp][hTyr(3S-OH,4S-OH)]T[Pro(3S-OH,4S-Me)]; lactam 1-C)",3 mg/kg,> 2.5 mg/kg,,,,> 400 µg/mL,1000 nM,,,0.5 µg/mL,16 µg/mL,0.25 µg/mL,0.5 µg/mL
CCC(C)CC(C)CCCCCCCCC(=O)N[C@H]1C[C@@H](O)[C@@H](O)NC(=O)[C@@H]2[C@@H](O)CCN2C(=O)[C@H]([C@@H](O)CC(N)=O)NC(=O)[C@H]([C@H](O)[C@@H](O)c2ccc(O)cc2)NC(=O)[C@@H]2C[C@@H](O)CN2C(=O)[C@H]([C@H](C)O)NC1=O (some centres not stated),,,0.125 µg/mL,0.06 µg/mL,2 µg/mL,> 400 µg/mL,70 nM,0.25 µg/mL,4 µg/mL,,,,
CCC(C)CC(C)CCCCCCCCC(=O)N[C@H]1C[C@@H](O)[C@@H](O)NC(=O)[C@@H]2[C@@H](O)CCN2C(=O)[C@H]([C@@H](O)CC(N)=O)NC(=O)[C@H]([C@H](O)[C@@H](O)c2ccc(OC(=O)CCCC(=O)O)cc2)NC(=O)[C@@H]2C[C@@H](O)CN2C(=O)[C@H]([C@@H](C)O)NC1=O (some centres not stated),6 mg/kg,0.6 mg/kg,,,,,,,,,,,
